Source: PubChem
Sampled rows, rich in hits. Any-hit rate of the full collection: about 4.8%.
HSF1 inh: HSF1 inhibitors in luciferase reporter cells, primary screen, cell-based, NIH3T3, luminescence; NIH3T3-HGL HSE-luciferase, MG132-induced, luminescence 8 h; active compounds read low; activity change, negative = inhibition, % at 7.5 µM (by protocol); hit rate 0.77% among 300,000; AID 2098, 2009;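 active = more than half of replicate wells show activity change below -50%, luminescence cut by over half; inconclusive = some wells, but at most half, below -50%; inactive = no replicate well below -50%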;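 note: luciferase reports HSF-1 transcriptional activity via heat shock element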
Jurkat NFkB inh: inhibitors of induced NF-kB luciferase reporter, primary screen, TCR NF-kB activation inhibitor project, cell-based, luminescence, uHTS; inhibition, % at 4 µM; hit rate 0.53% among 330,000; AID 435003, 2010; Jurkat, PMA/ionomycin-induced NF-kB luciferase reporter; in the data active = inhibition above about 50%
HSF1 activator: HSF-1 activators, primary screen, NIH3T3-HGL cells, MG132 stress, luminescence, single point | NIH3T3-HGL HSF-1 luciferase reporter, 8 h; 100% = twice DMSO control signal | activation, % at 9 µM | hit rate 1.7% among 300,000 | AID 504408, 2011;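 active = mean replicate activation of at least 50% with a set share of replicates each reaching 50%; inconclusive = only one of those two conditions met; inactive = mean below 50% and too few replicates reaching it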
GPR7 antag: GPR7 receptor antagonists, primary screen, cell-based, fluorescence, single concentration | hit rate 1.1% among 290,000 | Neuropeptides B/W receptor type 1 (Homo sapiens), P48145 | inhibition, % at 4.4 µM | GPR7-expressing cells, fluorescence antagonist assay; in the data active = inhibition above about 16%, passing the limit was not always enough;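 note: cells stimulated with the agonist NPW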
Target sequence (P48145 whole entry, looked up): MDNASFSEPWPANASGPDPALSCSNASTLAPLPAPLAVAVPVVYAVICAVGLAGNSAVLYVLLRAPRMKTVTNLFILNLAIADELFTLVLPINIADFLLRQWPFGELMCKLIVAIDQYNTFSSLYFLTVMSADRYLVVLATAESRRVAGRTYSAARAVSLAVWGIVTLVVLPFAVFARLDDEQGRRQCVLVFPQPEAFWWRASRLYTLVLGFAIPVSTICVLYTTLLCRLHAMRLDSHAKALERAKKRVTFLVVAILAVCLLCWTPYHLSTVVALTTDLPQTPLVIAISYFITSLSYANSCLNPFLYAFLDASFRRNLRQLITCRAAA
T cruzi repl: inhibitors of intracellular T. cruzi growth, primary screen, luminescence, NIH3T3 host cells; inhibition, % (no concentration beside the values); T. cruzi beta-gal in NIH3T3, 90 h; AID 1885, 2009; hit rate 1.4% among 300,000;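 active = mean inhibition across valid replicates above about 55%, limit read from the data; inconclusive = mean below that limit but half or more replicates reach it; inactive = mean below it, under half of replicates reach it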;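 note: signal also drops with host cell toxicity which is not excluded here; higher percent means less beta-gal luminescence so fewer parasites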
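System: mouse NIH/3T3 fibroblasts infected with β-gal-expressing T. cruzi Tulahuen C4 / Input: NIH/3T3 cells, 5,000 per well / Buffer or medium: Low-serum DMEM with 2% FBS / Probe or stimulus: 5000 reporter trypomastigotes per well / Schedule: ≥90 h infection period, 3 h prior cell attachment / Measured by: GalScreen luminescence, 60 min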
697 NFkB inh: inhibitors of PMA/ionomycin-induced NF-kB reporter, 697 cells, primary screen, B-cell NF-kB inhibitor project, cell-based, luminescence, uHTS; 697 B-cell NF-kB luciferase reporter, 16 h; inhibition, % at 4 µM; hit rate 0.33% among 330,000; AID 435022, 2010; in the data active = inhibition above about 35%
697 NFkB conf: PMA/ionomycin-induced NF-kB reporter inhibitors, 697 retest, confirmation, B-cell NF-kB inhibitor project, cell-based, luminescence, single concentration; inhibition, % at 4 µM; 697 B-cell NF-kB luciferase, 16 h; shares compounds with 697 NFkB inh; hit rate 35% among 2,000; in the data active = inhibition mostly above about 28%, no sharp cut-off; inactive = mostly below about 22%
Hits are given with their value; n = inactive; u = inconclusive; x = no result given.

SMILES	HSF1 inh	Jurkat NFkB inh	HSF1 activator	GPR7 antag	T cruzi repl	697 NFkB inh	697 NFkB conf
C=C[C@@H]1c2cc(C)ccc2N(S(=O)(=O)c2ccc(C)cc2)[C@H](c2ccc(OC(C)=O)cc2)C1(C#N)C#N	x	n	x	x	x	n	x
CCN(CC)c1ccc(/C=N/N=C(c2ccccc2)c2ccccc2)c(O)c1	n	n	n	n	n	35.4	26.6
CCCCCc1c(C)nc(Nc2nc(C)c3cc(OC)ccc3n2)[nH]c1=O	n	n	n	n	n	39.0	n
Cc1ccc(CNC(=O)COC(=O)CCC(=O)c2cccs2)cc1	n	n	n	n	n	n	x
CN(CC1CCCO1)S(=O)(=O)c1ccc(C(=O)Nc2nc3cc4c(cc3s2)OCO4)cc1 (stereo not given)	n	n	n	n	n	62	65
O=S(=O)(c1ccccc1F)N1CCN(Cc2cc3c(cc2Br)OCCO3)CC1	x	n	x	x	x	n	x
Cc1ccc(NC(=O)CN(C)C(=O)c2ccc(S(=O)(=O)N(C)c3ccccc3)cc2)cc1	n	n	n	n	n	n	x
Oc1ccc(CNc2ccccc2)c2cccnc12	n	n	n	n	n	n	x
COc1ccc(C(=O)Nc2nc3ccccc3s2)cc1	n	n	n	n	n	n	n
COC(=O)C1=NNC2C(=O)N(c3ccc(C)cc3)C(=O)C12 (stereo not given)	n	n	n	n	n	n	x
Cc1onc(-c2ccccc2Cl)c1C(=O)NCC1CCCO1 (stereo not given)	n	n	n	n	n	n	x
CCOc1ccc(C(F)(F)F)cc1NC(=O)c1ccc(OC)c([N+](=O)[O-])c1	n	n	n	n	n	40	n
CN(C)C(=O)c1cc(C(=O)c2ccccc2Cl)c[nH]1	n	n	n	n	n	n	x
Cn1nc(N)c2c(-c3ccc(Cl)cc3)c(C#N)c(N)nc21	n	n	n	n	n	n	x
CCOc1ccc(S(=O)(=O)N=C(c2ccccc2)N2CCOCC2)cc1	x	n	x	x	x	n	x
Cc1c(N(C(=O)CNC(=O)c2ccccc2)C2(C(=O)NC3CCCCC3)CCCCC2)c(=O)n(-c2ccccc2)n1C	n	n	n	n	n	n	x
COc1ccccc1C(=O)N/N=C/c1cnc2ccccc2n1	n	n	n	n	n	n	x
Cc1ccc(C(=O)Nc2cccc(C(=O)NCc3ccccc3)c2)o1	n	n	n	n	n	36.0	n
O=[N+]([O-])c1ccc(CSc2ccc(S(=O)(=O)N3CCOCC3)cn2)cc1	x	n	x	x	x	n	x
Cc1oc(-c2ccc(-c3ccccc3)cc2)nc1CN(CCO)C(C)C	n	n	n	n	n	n	n
COc1ccc(-c2ccoc2)cc1[C@H]1[C@H]2C=CC[C@@H](C)[C@@H]2C(=O)N1Cc1ccccc1	n	n	n	x	n	46.5	39.5
N#Cc1c(NC(=O)CSc2nc(N)cc(=O)[nH]2)sc2c1CCCCCC2	x	n	x	n	n	n	x
O=C(COC(=O)COc1ccccc1)Nc1cccnc1Cl	x	n	x	x	x	n	x
CCC1CCCCN1C(=O)c1cc(-c2ccc(Cl)c(Cl)c2)on1 (stereo not given)	n	n	n	n	n	n	x
Cc1ccc(/C=C2\SC(=S)N(CCCC(=O)Nc3ccc(O)cc3)C2=O)cc1	n	n	n	n	n	92.2	90.1
SMILES	HSF1 inh	Jurkat NFkB inh	HSF1 activator	GPR7 antag	T cruzi repl	697 NFkB inh	697 NFkB conf
Cc1ccc2cc(/C=N/Nc3nc4ccccc4[nH]3)c(Cl)nc2c1	n	x	n	n	n	x	x
Cc1ccc(C(=O)OCC(=O)N(CC(C)C)c2c(N)n(Cc3ccccc3)c(=O)[nH]c2=O)o1	n	n	n	x	n	40.4	26.5
O=C(OCc1csc(-c2ccccc2)n1)C1=NN(c2ccccc2)C(=O)CC1	x	n	x	x	x	n	x
Cn1cccc1/C=C1\Cc2ccccc2C1=O	n	n	n	n	n	n	x
Cc1ccc(C)c(NC(=O)C(OC(=O)c2cc[n+]([O-])cc2)c2ccccc2)c1 (stereo not given)	x	n	x	x	x	n	x
O=C(Nc1nnc(-c2ccco2)o1)C1CC1	n	n	n	n	n	n	x
CC(=O)c1c[nH]c(C(=O)Nc2ccc(N3CCCCCC3)cc2)c1	x	n	x	x	x	39.8	n
COc1ccc(NS(=O)(=O)c2ccc(-c3coc(C)n3)cc2)cc1OC	n	n	n	n	n	40.5	59.5
CCOc1ccc2cc(C(=O)NCc3ccccc3)c(=N)oc2c1	n	n	n	n	n	n	x
O=C(N/N=C\c1ccc(F)cc1)c1ccc(Cn2cc(Br)c([N+](=O)[O-])n2)o1	n	n	n	n	61.4	37.4	n
Cc1ccc(-c2ccc(/C=N/NC(N)=S)o2)cc1	n	n	n	n	n	n	x
CC(C)CCNCC(O)CON=C1c2ccccc2-c2ccccc21 (stereo not given)	n	n	n	n	n	n	x
Cc1ccc(S(=O)c2snnc2C)cc1 (stereo not given)	n	n	n	n	n	n	x
CCC(C)N1C(=O)/C(=C/c2c(NCCCOC(C)C)nc3c(C)cccn3c2=O)SC1=S (stereo not given)	x	n	x	n	x	38.3	33.9
CCCCn1c2c(c(=N)c3ccccc31)CCC2	n	n	n	n	n	44	46
O=C(NC1=NCCS1)c1ccc(Cl)c(Cl)c1	n	n	n	n	n	n	n
CC1(C)CC(=O)C(N=Nc2cccc(S(=O)(=O)N3CCOCC3)c2)=C(O)C1	n	n	n	n	n	38.2	n
O=C(c1ccco1)N1CCN(c2ncnc3c2[nH]c2ccccc23)CC1	n	n	n	n	n	36.3	n
O=C(NCC1CCCCC1)c1cc(Br)ccc1Cl	n	n	n	n	n	n	x
CCc1nn(C(CC)C(=O)NCCCN2CC(C)CC(C)C2)c(=O)c2cc3oc(C)cc3n12 (stereo not given)	n	n	n	n	n	n	x
CCCCNC(=O)Cn1c(=O)c2c(ncn2CCC(C)C)n(Cc2ccccc2)c1=O	n	n	n	n	n	n	x
O=C(N/N=C/c1ccc([N+](=O)[O-])o1)c1ccc(O)cc1	n	x	n	n	n	x	x
